An excerpt weighted towards active compounds, which were near 1.8% of everything screened.
M5 PAM – positive allosteric modulators of human muscarinic M5 receptor | CHO-K1 hM5, Fluo-8 calcium, ACh EC20 PAM; 0% = ACh EC20, 100% = ACh EC100 | activation, % at 3 µM | 360,000 tested, 0.3% active;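 active = activation above the run cutoff, the mean activation of all test compounds plus 3 SD, cut at about 18% in these data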
Target sequence (P08912 whole entry, looked up): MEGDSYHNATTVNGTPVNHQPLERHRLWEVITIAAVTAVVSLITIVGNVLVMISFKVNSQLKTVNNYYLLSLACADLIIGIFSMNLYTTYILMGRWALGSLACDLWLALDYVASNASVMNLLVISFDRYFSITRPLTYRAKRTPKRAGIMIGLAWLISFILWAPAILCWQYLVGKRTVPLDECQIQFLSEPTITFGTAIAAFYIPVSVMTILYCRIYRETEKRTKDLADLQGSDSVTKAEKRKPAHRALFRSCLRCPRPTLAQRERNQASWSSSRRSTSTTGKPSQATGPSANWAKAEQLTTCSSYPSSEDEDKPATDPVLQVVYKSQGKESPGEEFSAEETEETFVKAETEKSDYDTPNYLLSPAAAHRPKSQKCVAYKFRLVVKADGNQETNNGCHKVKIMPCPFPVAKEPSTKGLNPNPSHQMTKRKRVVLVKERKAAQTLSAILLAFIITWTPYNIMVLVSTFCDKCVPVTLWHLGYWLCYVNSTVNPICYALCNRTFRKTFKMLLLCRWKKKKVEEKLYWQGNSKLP
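Assay system – human M5 receptor in CHO-K1 cells · Read-out – % activation, ACh-normalized · Technique – Fluo-8 calcium fluorescence · Dosing – single-point, 3 µM nominal · Incubation – Fluo-8 loading 80 min at 37 °C plus 30 min room temperature · Repeats – singlicate, one well per test compound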
M4 PAM – positive allosteric modulators of human muscarinic M4 receptor. activation, % at 3 µM. 360,000 tested, 0.4% active. CHO-K1 hM4/Gqi5, Fluo-8 calcium fluorescence, ACh EC20; 0% = ACh EC20, 100% = maximal ACh. P08173;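 active = activation above its plate's cutoff, the mean activation of sample wells plus 3 SD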
CHRM4 agonist – CHRM4 agonism in calcium assay; P08173; CHO-K1 hM4/Gqi5, Fluo-8 calcium fluorescence; vehicle 0%, full acetylcholine response 100%; activation, % at 3 µM; 360,000 tested, 0.14% active; AID 624127;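 active = activation above the run mean over all test wells plus 3 SD, cut at about 32% in these data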;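 also: peak over basal fluorescence ratio per well then scaled between controls; 0% = DMSO wells and 100% = acetylcholine at EC100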
M5 ag – CHRM5 agonism in calcium assay. CHO-K1 hM5 cells, Fluo-8 calcium fluorescence; 0% DMSO wells, 100% maximal acetylcholine response. P08912. activation, % at 3 µM. AID 624037. 360,000 tested, 0.19% active;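 active = activation above the run's mean over test compounds plus 3 SD, cut at about 23% in these data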;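 also: signal is peak over basal fluorescence ratio across the kinetic read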
CHRM5 antagonist – CHRM5 antagonism in calcium assay | inhibition, % at 3 µM | CHO-hM5 cells, Fluo-8 calcium fluorescence, ACh EC80 | 360,000 tested, 0.59% active | P08912;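 active = inhibition above a per-plate cutoff, the mean of that plate's test compounds plus 3 SD, cut at about 27% in these data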;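 also: 0% = acetylcholine EC80 with DMSO and 100% = DMSO without agonist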
M4 antag – CHRM4 antagonism in calcium assay; P08173; CHO-hM4 cells, ACh EC80, Fluo-8 calcium fluorescence; inhibition, % at 3 µM; 360,000 tested, 0.73% active; AID 624125;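 active = inhibition above its plate's cutoff, the mean inhibition of sample wells plus 3 SD, cut at about 27% in these data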;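 also: 0% = acetylcholine EC80 with DMSO and 100% = DMSO without agonist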
Numbers without * were called inactive; ! = not active in a repeat.

SMILES	M5 PAM	M4 PAM	CHRM4 agonist	M5 ag	CHRM5 antagonist	M4 antag
O=C1NC[C@@H](CCCCN2C[C@H](Cc3ccccc3)N(Cc3ccccc3)C(=O)C2=O)N(CC2CCCCC2)C1=O	0	4	0	1	2	1
CCN1/C(=C/c2ccc3cc(C)ccc3[n+]2CC)Sc2cc(C)c(C)cc21	-19	-7	13	8	41*	31*
O=S(=O)(Cc1ccccc1)C(CCCc1ccccc1)S(=O)(=O)Cc1ccccc1	-2	-4	4	-2	5	-20
CN(/N=C/c1ccc(-c2ccc([N+](=O)[O-])cc2)o1)c1ccccc1	-4	-10	16	34*	25	10
COCCCn1c(SCC(N)=O)nnc1-c1ccccc1	-4	7	1	1	1	5
OC(COCc1ccc2c(c1)OCO2)CN1CCCCC1 (centres undefined)	6	4	0	-3	0	-13
CCC1CCCCN1C(=O)C(=O)c1cn(CC(=O)N(CC)CC)c2ccccc12 (centres undefined)	-2	-6	0	-4	9	1
Cc1ccc([C@H]2C[C@H](O)[C@@H](n3cc(C4CC4)nn3)CN2C(=O)C2CCCCC2)cc1	0	5	3	0	-2	-19
Cc1ccc(OS(=O)(=O)c2c(C)nn(C)c2Cl)c(C)c1	-34	-17	0	-8	31*	43*
CCOC(=O)c1ccc(N2CN(CCc3ccccc3)CNC2=S)cc1	-3	3	1	1	2	6
COCCN(CCOc1cc(C)cc(C)c1)Cc1ccc(Cl)cc1	1	0	-1	-4	1	-1
Cn1c(-c2ccc3c(c2)OCO3)cnc1NCc1ccccc1Cl	-15	-26	1	-10	22	50*
CN(C)C=Nc1c(Br)cc(Br)c2nonc12	-14	-1	12	24*	15	4
CN(C)CCNC(=O)C(c1ccccc1)c1ccccc1	-8	-5	1	-20	11	-4
CC1(C)O[C@@H]2[C@H](O1)[C@@H](COS(=O)(=O)O)O[C@H]2n1cc(Br)c(=O)[nH]c1=O	9	25*	3	5	-8	-2
COc1ccc(C(=O)C2CCCN(C3Cc4ccccc4C3)C2)cc1OC (centres undefined)	-11	-18	1	-10	11	29*
COc1ccc(NC(=S)NCCN2CCOCC2)c(OC)c1	2	16*	1	-3	-6	-5
CCN(CC)CCNC(=O)c1ccc(NC(=O)c2ccccc2-c2ccc(C(F)(F)F)cc2)cc1	-18	-17	3	-7	81*	71*
CC1=C(C(=O)OC2CCCCCC2)C(c2ccc(C)o2)C2=C(CCCC2=O)N1 (centres undefined)	4	3	2	-4	-6	-4
CC(C)Cc1nnc(NC(=O)C2CCCN(C(=O)c3ccc(Cl)cc3)C2)s1 (centres undefined)	7	7	1	3	-3	-8
COC(=O)C[C@H]1C[C@H]2c3cc(NC(=O)C4CCOCC4)ccc3O[C@H]2[C@H](CO)O1	3	6	1	3	-4	-21
COc1ccccc1CCn1cnc(Cc2ccccc2)c1C(C)C	-23	-15	14	-2	13	33*
NC(c1csc(NC(=O)Nc2cccc(Cl)c2)n1)C1CCCCC1 (centres undefined)	6	1	38*	4	9	39*
Cc1ccc(NC(=O)Nc2cccc([N+](=O)[O-])c2)cc1F	-16	-17	12	7	28*	14
Oc1c(Cl)cc(Cl)cc1CNc1ccccn1	-14	-5	1	-13	13	4
SMILES	M5 PAM	M4 PAM	CHRM4 agonist	M5 ag	CHRM5 antagonist	M4 antag
NC(Cc1ccc(Cl)cc1)c1csc(Nc2ccc(-c3ccccc3)nn2)n1 (centres undefined)	4	-1	38*	7	8	18
CN(C)S(=O)(=O)n1cnc([C@@H]2[C@H]3C(=O)OC[C@@H]3C[C@@]23N=CN(Cc2ccccc2)C3=O)c1	12	-1	0	-1	0	0
c1ccc(CNc2c(-c3cccc(SC4CCCCC4)c3)nc3ccccn23)cc1	-34	-12	13	-4	22	49*!
CCCOC(=O)C1=C(C)OC23OC(N)=C(C#N)C12C(=O)c1ccccc13 (centres undefined)	-12	-16	0	-2	7	34*
COc1ccc(NC2CCCN(C(=O)c3ccc(OC)cc3OC)C2)cc1 (centres undefined)	11	-2	11	0	1	31*
COCC(=O)N(Cc1cc2cc(C)ccc2[nH]c1=O)c1ccccc1	6	23*	2	0	-2	-21
CCCCC(c1nc2ccccc2[nH]1)n1c(=O)c(-c2ccccc2)nc2cc(C)c(C)cc21 (centres undefined)	-4	21*	2	0	11	-2
CC1(C)CN=C(NC2CCCCC2)S1	-9	-14	1	-6	11	43*
Cc1ccc2occ(/C=N/NC(=O)c3ccncc3)c(=O)c2c1	0	20*	2	-2	10	3
CCSc1nnc(NC(=O)CCN2C(=O)C3CCCCC3C2=O)s1 (centres undefined)	3	8	2	1	-4	-3
Fc1ccc(C(CCCn2nnc(-c3cccnc3)n2)c2ccc(F)cc2)cc1	-54	-18	6	-10	22	29*
C#CC1(O)CCC2C3CCC4=Cc5oncc5CC4(C)C3CCC21C (centres undefined)	-10	-5	9	1	1	-23
O=C(Nc1ccc(C(F)(F)F)cc1)c1ccccc1-n1cnnn1	-2	8	2	1	5	-1
CN(C)CCCOC(=O)c1ccccc1Cl	-6	-2	2	-10	15	7
O=C(NCc1ccccn1)/C(=C/c1ccco1)NC(=O)c1ccccc1	0	21*	5	0	-4	-14
COc1ccc(NC(=O)COc2ccc(/C=N/O)cc2OC)cc1	2	8	9	2	3	-12
COc1ccc(CCNC(=O)c2ccc3c(c2)N(Cc2ccc(C)cc2)CCS3)cc1OC	-16	-9	5	-9	39*	6
CN(C)S(=O)(=O)c1ccc(C(=O)Nc2ccc(CCC(=O)N3CCCC3)cc2)cc1	-5	10	1	-1	3	1
O=C(/C=C/c1c(F)cccc1Cl)c1ccc(O)cc1	-7	-15	-1	-5	11	39*
CCCCSc1nc(NCc2ccco2)c2c3c(sc2n1)COC(C)(C)C3	3	-2	-2	-1	-1	8

High-throughput results (PubChem)
